In ChEMBL document CHEMBL4400530, “Synthesis and structure-activity relationship studies of water-soluble β-cyclodextrin-glycyrrhetinic acid conjugates as potential anti-influenza virus agents” (Eur J Med Chem, 2019):
Calls of active or inactive are those of the source. The rule behind the calls is not given here.

Key:
MDCK = experiment: Cytotoxicity against MDCK cells assessed as effect on cell viability at 50 uM measured after 36 hrs by CellTiter-Glo assay; type: cell-based, Canis lupus familiaris; conditions: dog
In short: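 MDCK cells (1 × 10⁴ per well) left to adhere 24 h at 37 °C, 5% CO₂. Medium then replaced with fresh medium containing compound at 50 μM, in triplicate. Controls received medium with 1% DMSO. Plates incubated 36 h at 37 °C, 5% CO₂, then viability read by CellTiter-Glo luminescence.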

Influenza A virus = experiment: Antiviral activity against Influenza A virus (A/WSN/33(H1N1)) infected in MDCK cells assessed as reduction in virus-induced cytopathic effect at 50 uM after 40 hrs by CellTiter-Glo assay; type: functional, organism-based; conditions: A/WSN/1933(H1N1)
In short: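 MDCK cells seeded, grown overnight, then infected with A/WSN/33 (H1N1) at MOI 0.1 in DMEM with 1% FBS, 2 μg/mL TPCK-treated trypsin and test compound (final DMSO 1%). Compounds screened at a single 50 μM concentration. Incubation 40 h, then viability read by CellTiter-Glo luminescence. Oseltamivir positive control, DMSO negative control. Virus stock titres determined in MDCK cells by Reed and Muench.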

SMILES: CC1(C)[C@@H](O)CC[C@]2(C)[C@H]3C(=O)C=C4[C@@H]5C[C@@](C)(C(=O)NCCOCc6cn(C[C@H]7O[C@@H]8O[C@H]9[C@H](O)[C@@H](O)[C@@H](O[C@H]%10[C@H](O)[C@@H](O)[C@@H](O[C@H]%11[C@H](O)[C@@H](O)[C@@H](O[C@H]%12[C@H](O)[C@@H](O)[C@@H](O[C@H]%13[C@H](O)[C@@H](O)[C@@H](O[C@H]%14[C@H](O)[C@@H](O)[C@@H](O[C@H]7[C@H](O)[C@H]8O)O[C@@H]%14CO)O[C@@H]%13CO)O[C@@H]%12CO)O[C@@H]%11CO)O[C@@H]%10CO)O[C@@H]9CO)nn6)CC[C@]5(C)CC[C@@]4(C)[C@]3(C)CC[C@@H]12
- Activity (MDCK): Non-Toxic
- Activity (Influenza A virus): Active

SMILES: CC(=O)OC[C@H]1O[C@@H]2O[C@H]3[C@H](OC(C)=O)[C@@H](OC(C)=O)[C@@H](O[C@H]4[C@H](OC(C)=O)[C@@H](OC(C)=O)[C@@H](O[C@H]5[C@H](OC(C)=O)[C@@H](OC(C)=O)[C@@H](O[C@H]6[C@H](OC(C)=O)[C@@H](OC(C)=O)[C@@H](O[C@H]7[C@H](OC(C)=O)[C@@H](OC(C)=O)[C@@H](O[C@H]8[C@H](OC(C)=O)[C@@H](OC(C)=O)[C@@H](O[C@H]1[C@H](OC(C)=O)[C@H]2OC(C)=O)O[C@@H]8COC(C)=O)O[C@@H]7COC(C)=O)O[C@@H]6COC(C)=O)O[C@@H]5Cn1cc(CNC(=O)[C@@]2(C)CC[C@]5(C)CC[C@]6(C)C(=CC(=O)[C@@H]7[C@@]8(C)CC[C@H](O)C(C)(C)[C@@H]8CC[C@]76C)[C@@H]5C2)nn1)O[C@@H]4COC(C)=O)O[C@@H]3COC(C)=O
- Activity (MDCK): Non-Toxic
- Activity (Influenza A virus): Active

SMILES: CC(=O)OC[C@H]1O[C@@H]2O[C@H]3[C@H](OC(C)=O)[C@@H](OC(C)=O)[C@@H](O[C@H]4[C@H](OC(C)=O)[C@@H](OC(C)=O)[C@@H](O[C@H]5[C@H](OC(C)=O)[C@@H](OC(C)=O)[C@@H](O[C@H]6[C@H](OC(C)=O)[C@@H](OC(C)=O)[C@@H](O[C@H]7[C@H](OC(C)=O)[C@@H](OC(C)=O)[C@@H](O[C@H]8[C@H](OC(C)=O)[C@@H](OC(C)=O)[C@@H](O[C@H]1[C@H](OC(C)=O)[C@H]2OC(C)=O)O[C@@H]8COC(C)=O)O[C@@H]7COC(C)=O)O[C@@H]6COC(C)=O)O[C@@H]5Cn1cc(COCCNC(=O)[C@@]2(C)CC[C@]5(C)CC[C@]6(C)C(=CC(=O)[C@@H]7[C@@]8(C)CC[C@H](O)C(C)(C)[C@@H]8CC[C@]76C)[C@@H]5C2)nn1)O[C@@H]4COC(C)=O)O[C@@H]3COC(C)=O
- Activity (MDCK): Non-Toxic
- Activity (Influenza A virus): Active

SMILES: CC(=O)OC[C@H]1O[C@@H]2O[C@H]3[C@H](O)[C@@H](O)[C@@H](O[C@H]4[C@H](O)[C@@H](O)[C@@H](O[C@H]5[C@H](O)[C@@H](O)[C@@H](O[C@H]6[C@H](O)[C@@H](O)[C@@H](O[C@H]7[C@H](O)[C@@H](O)[C@@H](O[C@H]8[C@H](O)[C@@H](O)[C@@H](O[C@H]1[C@H](O)[C@H]2O)O[C@@H]8CO)O[C@@H]7CO)O[C@@H]6CO)O[C@@H]5CO)O[C@@H]4Cn1cc(COCCOCCNC(=O)[C@@]2(C)CC[C@]4(C)CC[C@]5(C)C(=CC(=O)[C@@H]6[C@@]7(C)CC[C@H](O)C(C)(C)[C@@H]7CC[C@]65C)[C@@H]4C2)nn1)O[C@@H]3COC(C)=O
- Activity (MDCK): Non-Toxic
- Activity (Influenza A virus): Active

SMILES: CC1(C)[C@@H](O)CC[C@]2(C)[C@H]3C(=O)C=C4[C@@H]5C[C@@](C)(C(=O)NCCOCCOCCOCCOCCOCCOCc6cn(C[C@H]7O[C@@H]8O[C@H]9[C@H](O)[C@@H](O)[C@@H](O[C@H]%10[C@H](O)[C@@H](O)[C@@H](O[C@H]%11[C@H](O)[C@@H](O)[C@@H](O[C@H]%12[C@H](O)[C@@H](O)[C@@H](O[C@H]%13[C@H](O)[C@@H](O)[C@@H](O[C@H]%14[C@H](O)[C@@H](O)[C@@H](O[C@H]7[C@H](O)[C@H]8O)O[C@@H]%14CO)O[C@@H]%13CO)O[C@@H]%12CO)O[C@@H]%11CO)O[C@@H]%10CO)O[C@@H]9CO)nn6)CC[C@]5(C)CC[C@@]4(C)[C@]3(C)CC[C@@H]12
- Activity (MDCK): Non-Toxic
- Activity (Influenza A virus): Active

SMILES: CC(=O)OC[C@H]1O[C@@H]2O[C@H]3[C@H](OC(C)=O)[C@@H](OC(C)=O)[C@@H](O[C@H]4[C@H](OC(C)=O)[C@@H](OC(C)=O)[C@@H](O[C@H]5[C@H](OC(C)=O)[C@@H](OC(C)=O)[C@@H](O[C@H]6[C@H](OC(C)=O)[C@@H](OC(C)=O)[C@@H](O[C@H]7[C@H](OC(C)=O)[C@@H](OC(C)=O)[C@@H](O[C@H]8[C@H](OC(C)=O)[C@@H](OC(C)=O)[C@@H](O[C@H]1[C@H](OC(C)=O)[C@H]2OC(C)=O)O[C@@H]8COC(C)=O)O[C@@H]7COC(C)=O)O[C@@H]6COC(C)=O)O[C@@H]5Cn1cc(-c2ccc(NC(=O)[C@@]5(C)CC[C@]6(C)CC[C@]7(C)C(=CC(=O)[C@@H]8[C@@]9(C)CC[C@H](O)C(C)(C)[C@@H]9CC[C@]87C)[C@@H]6C5)cc2)nn1)O[C@@H]4COC(C)=O)O[C@@H]3COC(C)=O
- Activity (MDCK): Non-Toxic

SMILES: CC(=O)OC[C@H]1O[C@@H]2O[C@H]3[C@H](OC(C)=O)[C@@H](OC(C)=O)[C@@H](O[C@H]4[C@H](OC(C)=O)[C@@H](OC(C)=O)[C@@H](O[C@H]5[C@H](OC(C)=O)[C@@H](OC(C)=O)[C@@H](O[C@H]6[C@H](OC(C)=O)[C@@H](OC(C)=O)[C@@H](O[C@H]7[C@H](OC(C)=O)[C@@H](OC(C)=O)[C@@H](O[C@H]8[C@H](OC(C)=O)[C@@H](OC(C)=O)[C@@H](O[C@H]1[C@H](OC(C)=O)[C@H]2OC(C)=O)O[C@@H]8COC(C)=O)O[C@@H]7COC(C)=O)O[C@@H]6COC(C)=O)O[C@@H]5Cn1cc(COCCOCCNC(=O)[C@@]2(C)CC[C@]5(C)CC[C@]6(C)C(=CC(=O)[C@@H]7[C@@]8(C)CC[C@H](O)C(C)(C)[C@@H]8CC[C@]76C)[C@@H]5C2)nn1)O[C@@H]4COC(C)=O)O[C@@H]3COC(C)=O
- Activity (MDCK): Non-Toxic
- Activity (Influenza A virus): Active

SMILES: CC1(C)[C@@H](O)CC[C@]2(C)[C@H]3C(=O)C=C4[C@@H]5C[C@@](C)(C(=O)Nc6ccc(-c7cn(C[C@H]8O[C@@H]9O[C@H]%10[C@H](O)[C@@H](O)[C@@H](O[C@H]%11[C@H](O)[C@@H](O)[C@@H](O[C@H]%12[C@H](O)[C@@H](O)[C@@H](O[C@H]%13[C@H](O)[C@@H](O)[C@@H](O[C@H]%14[C@H](O)[C@@H](O)[C@@H](O[C@H]%15[C@H](O)[C@@H](O)[C@@H](O[C@H]8[C@H](O)[C@H]9O)O[C@@H]%15CO)O[C@@H]%14CO)O[C@@H]%13CO)O[C@@H]%12CO)O[C@@H]%11CO)O[C@@H]%10CO)nn7)cc6)CC[C@]5(C)CC[C@@]4(C)[C@]3(C)CC[C@@H]12
- Activity (MDCK): Non-Toxic

SMILES: CC(=O)OC[C@H]1O[C@@H]2O[C@H]3[C@H](OC(C)=O)[C@@H](OC(C)=O)[C@@H](O[C@H]4[C@H](OC(C)=O)[C@@H](OC(C)=O)[C@@H](O[C@H]5[C@H](OC(C)=O)[C@@H](OC(C)=O)[C@@H](O[C@H]6[C@H](OC(C)=O)[C@@H](OC(C)=O)[C@@H](O[C@H]7[C@H](OC(C)=O)[C@@H](OC(C)=O)[C@@H](O[C@H]8[C@H](OC(C)=O)[C@@H](OC(C)=O)[C@@H](O[C@H]1[C@H](OC(C)=O)[C@H]2OC(C)=O)O[C@@H]8COC(C)=O)O[C@@H]7COC(C)=O)O[C@@H]6COC(C)=O)O[C@@H]5Cn1cc(CO[C@H]2CC[C@]5(C)[C@H]6C(=O)C=C7[C@@H]8C[C@@](C)(C(=O)OCc9ccccc9)CC[C@]8(C)CC[C@@]7(C)[C@]6(C)CC[C@H]5C2(C)C)nn1)O[C@@H]4COC(C)=O)O[C@@H]3COC(C)=O
- Activity (MDCK): Non-Toxic

SMILES: CC(=O)OC[C@H]1O[C@@H]2O[C@H]3[C@H](OC(C)=O)[C@@H](OC(C)=O)[C@@H](O[C@H]4[C@H](OC(C)=O)[C@@H](OC(C)=O)[C@@H](O[C@H]5[C@H](OC(C)=O)[C@@H](OC(C)=O)[C@@H](O[C@H]6[C@H](OC(C)=O)[C@@H](OC(C)=O)[C@@H](O[C@H]7[C@H](OC(C)=O)[C@@H](OC(C)=O)[C@@H](O[C@H]8[C@H](OC(C)=O)[C@@H](OC(C)=O)[C@@H](O[C@H]1[C@H](OC(C)=O)[C@H]2OC(C)=O)O[C@@H]8COC(C)=O)O[C@@H]7COC(C)=O)O[C@@H]6COC(C)=O)O[C@@H]5Cn1cc(CO[C@H]2CC[C@]5(C)[C@H]6C(=O)C=C7[C@@H]8C[C@@](C)(C(=O)O)CC[C@]8(C)CC[C@@]7(C)[C@]6(C)CC[C@H]5C2(C)C)nn1)O[C@@H]4COC(C)=O)O[C@@H]3COC(C)=O
- Activity (MDCK): Non-Toxic

SMILES: COC[C@H]1O[C@@H]2O[C@H]3[C@H](OC)[C@@H](OC)[C@@H](O[C@H]4[C@H](OC)[C@@H](OC)[C@@H](O[C@H]5[C@H](OC)[C@@H](OC)[C@@H](O[C@H]6[C@H](OC)[C@@H](OC)[C@@H](O[C@H]7[C@H](OC)[C@@H](OC)[C@@H](O[C@H]8[C@H](OC)[C@@H](OC)[C@@H](O[C@H]1[C@H](OC)[C@H]2OC)O[C@@H]8COC)O[C@@H]7COC)O[C@@H]6COC)O[C@@H]5Cn1cc(CNC(=O)[C@@]2(C)CC[C@]5(C)CC[C@]6(C)C(=CC(=O)[C@@H]7[C@@]8(C)CC[C@H](O)C(C)(C)[C@@H]8CC[C@]76C)[C@@H]5C2)nn1)O[C@@H]4COC)O[C@@H]3COC
- Activity (MDCK): Toxic
